D1 mod: D1 CRE-luciferase signal change, two-sided – cell-based, HEK293 D1, dopamine EC30, D1 allosteric modulator project, primary screen; AID 641, 2007; dopamine EC30 potentiation; actives deviate in either direction; 5.9% of 58,000 active; B-score at 10 µM; D(1A) dopamine receptor (Homo sapiens), P21728;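 active = luminescence count or its row- and column-corrected plate score outside the 99.7% band of the plate's sample wells, on either side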
Target sequence (P21728 whole entry, looked up): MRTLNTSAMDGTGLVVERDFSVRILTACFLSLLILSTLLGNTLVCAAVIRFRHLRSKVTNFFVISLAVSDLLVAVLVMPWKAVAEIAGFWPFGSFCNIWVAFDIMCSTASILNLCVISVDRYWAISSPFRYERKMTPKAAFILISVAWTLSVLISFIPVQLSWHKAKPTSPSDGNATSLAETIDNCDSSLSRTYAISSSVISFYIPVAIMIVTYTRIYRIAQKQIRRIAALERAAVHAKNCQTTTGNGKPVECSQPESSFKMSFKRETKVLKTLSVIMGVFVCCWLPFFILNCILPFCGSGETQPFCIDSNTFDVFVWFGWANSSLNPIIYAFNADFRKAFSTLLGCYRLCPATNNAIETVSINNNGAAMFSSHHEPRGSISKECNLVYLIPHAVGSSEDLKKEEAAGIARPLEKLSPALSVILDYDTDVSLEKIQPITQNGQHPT
S1P3 ag: human S1P3 receptor agonists, primary screen, cell-based, primary and confirmation, NFAT-BLA reporter; Sphingosine 1-phosphate receptor 3 (Homo sapiens), Q99500; S1P3 NFAT-BLA reporter cells, agonism, FRET ratio; relative to 1 µM S1P, basal subtracted; 0.1% of 60,000 active; activation, % at 4.5 µM;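 active = activation above the screen-wide mean plus 3 SD, cut at about 4.5% in these data, passing the limit was not always enough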
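Assay system: stable CHO line with human S1P3, Gα16, NFAT-BLA reporter; Detection: FRET β-lactamase substrate fluorescence, excitation 405 nm, 460/535 nm emission ratio, background-subtracted; Read-out: percent activation versus median 1 µM S1P response, basal-subtracted, per plate; Incubation: cells plated overnight, compound 4 h 37 °C, substrate 2 h RT.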
M1 antagonist: antagonists of rat M1 muscarinic receptor; AID 628, 2007; Muscarinic acetylcholine receptor M1 (Rattus norvegicus), P08482; CHO-M1 cells, Fluo-4 calcium, ACh EC80 antagonist mode; hits give low values; B-score at 10 µM; 3.4% of 64,000 active;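 active = calcium fluorescence response, raw or row-and-column corrected B-score, differing from the plate sample mean either way at a set confidence level, mostly lower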
S1P1 ag pot: S1P1 agonists and agonism potentiators, primary screen, cell-based, primary and confirmation screens, CRE-bla reporter | Sphingosine 1-phosphate receptor 1 (Homo sapiens), P21453 | S1P1 CRE-bla cells, forskolin, beta-lactamase FRET, potentiator mode; S1P1 agonist co-added at EC20, 2 nM; 100% = saturating reference agonist, 0% = basal | activation, % at 9.5 µM | 0.57% of 56,000 active | AID 449, 2006;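 active = activation above a cutoff set at the mean activation of all tested compounds plus 3 SD, cut at about 54% in these data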;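 note: forskolin at 4 µM as EC80 and the EC20 agonist is SEW2871; 100% = SEW2871 at its EC100 plus forskolin at EC80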
M1 agonist: M1 muscarinic receptor agonists, primary screen, CHO-M1 cells, Fluo-4 calcium, agonist mode; Muscarinic acetylcholine receptor M1; Fluo-4 calcium fluorescence; hits give high values; B-score at 10 µM; 3% of 64,000 active;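 active = fluorescence rise, raw or as B-score row- and column-corrected plate score, outside the 99.7% band of its plate's samples, either direction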
* = called active by the depositor; / = no result shown. Shown are actives, neighbours in structure and some others; about 11% of the full set was active somewhere.

SMILES	D1 mod	S1P3 ag	M1 antagonist	S1P1 ag pot	M1 agonist
COc1cccc(C(c2nnnn2CCc2ccccc2)N2CCN(c3ccccc3)CC2)c1OC (centres undefined)	0.0658	-0.6	-0.0238	13.2	-0.0235
C=CCn1cnc2c(c1=O)c1nc3ccccc3nc1n2-c1ccc(Cl)cc1	2.23	-3.8	0.199	9.8	-0.273
OC(CNCCc1ccccc1)c1ccccc1 (centres undefined)	-0.483	0.7	-0.0336	-20.0	-0.894
Cc1nnc(NC(=O)Cc2ccc(OCc3c(C)noc3C)cc2)s1	-3.05*	0.3	-0.213	-17.2	0.0639
CCOC(=O)CNc1c(N2CCN(c3ccccn3)CC2)c(=O)c1=O	0.514	-1.5	1.07*	4.8	0.305
COc1ccc(C(=O)N2CCN(C3CCC(c4ccccc4)CC3)CC2)cc1OC (centres undefined)	-5.09*	-0.4	-0.0973	2.0	-0.468
COc1ccc(-c2nsc3c(N4CCCC4)ncnc23)cc1	-4.38*	-1.2	-0.541	-3.8	-0.178
Nc1cccc2c1C(=O)N(c1ccccc1)C2=O	2.54	0.2	-0.372	30.4	69.7*
CCn1c(N)c(C(=O)NCCCOC)sc1=S	-0.0458	0.5	-0.145	-8.2	0.329
O=C(CNC(=O)c1cccs1)NCCN1CCN(c2ccccc2F)CC1	-3.61*	0.8	0.371	6.2	-0.109
Cc1sc(NC(=O)c2ccco2)c(C(c2cccnc2)N2CCN(c3ccc(F)cc3)CC2)c1C (centres undefined)	-2.99*	-0.1	-0.000333	-26.7	-0.307
CCC1Cc2c(nc3c4c(nc(N5CCOCC5)c(C#N)c24)NC(C)=N3)O1 (centres undefined)	4.19*	2.0	-0.124	-61.1	1.01
O=c1c2cc3c(cc2[nH]c(=S)n1Cc1ccco1)OCO3	-0.142	/	0.18	/	0.452
O=C(CCCNS(=O)(=O)c1cccc2nsnc12)NC1CCCCC1	0.0695	-0.7	-0.963	-27.2	-0.531
COc1ccc(C2c3c(oc4c(C)cc(C)cc4c3=O)C(=O)N2Cc2cccnc2)cc1OC (centres undefined)	0.467	-0.3	-0.00291	-19.7	1.3
O=C(CCC1CCCC1)c1c(O)c2ccccc2oc1=O	-3.15*	0.1	-2.08*	-1.6	8.17*
c1ccc(C(Cc2nc(-c3ccccn3)no2)c2ccccc2)cc1	-1.3	10.7*	-0.789	13.6	0.661
O=c1c2c3nc4ccccc4nc3n(-c3ccc4c(c3)OCCO4)c2ncn1CC1CCCO1 (centres undefined)	1.88	0.8	-1.76*	-0.3	-0.0131
Cc1cc(C(=O)O)c(CCCN)s1	-0.592	0.4	0.282	-17.1	-0.298
NC(=O)Cn1nnc(-c2ccc(C(F)(F)F)cc2)n1	0.694	-0.7	0.532	/	-1.9
COc1ccc(-c2cc3nc4c(c(N5CCC6(CC5)OCCO6)n3n2)CCCC4)cc1	3.71*	-0.8	-0.761	0.0	-0.189
COc1ccc2c(c1)CCc1c(C(=O)NCCc3ccc(OC)c(OC)c3)noc1-2	3.02	-1.5	0.487	50.0	-0.392
Cc1ccc(-n2nc3ccc(N)cc3n2)cc1	-4.44*	-0.2	-0.669	9.1	-0.131
CCOc1ccc(CCNC(=O)C2CCC(=O)N2C2CCCCC2)cc1OCC (centres undefined)	0.647	-0.9	0.442	-0.4	1.31
O=C1c2ccccc2N(Cc2ccc(Cl)cc2)C2=NCCN12	10.8*	0.8	0.717	-34.9	-0.0325
SMILES	D1 mod	S1P3 ag	M1 antagonist	S1P1 ag pot	M1 agonist
COc1cc(C2c3c(oc4c(C)cc(C)cc4c3=O)C(=O)N2Cc2cccnc2)ccc1O (centres undefined)	11.5*	-0.6	-0.412	-27.6	-0.049
CCN(CC)CCCN(Cc1cc2cc3c(cc2[nH]c1=O)OCCO3)C(=O)Nc1ccc(F)cc1	-0.322	-1.0	-1.96	-97.4	0.288
COc1cccc(-c2nnc3n2N=C(C(C)(C)C)CS3)c1	/	/	1.28	/	-0.673
CCn1cc(C(=O)N2CCCc3ccccc32)c2cc(OC)c(OC)cc2c1=O	0.177	/	0.882*	/	-0.117
CCOc1ccc(-c2nc(-c3ccc(OC)cc3)no2)cc1OCC	-2.91	0.5	-0.0295	98.4*	-0.019
NS(=O)(=O)c1cc2c(cc1C(F)(F)F)NC(Cc1ccccc1)NS2(=O)=O (centres undefined)	0.732	-2.9	-0.159	13.4	-0.7
C=C(C)Cn1c(N2CC(C)CC(C)C2)nc2c1c(=O)[nH]c(=O)n2C (centres undefined)	6.96*	-1.0	0.359	-14.7	1.17
CCCCOc1ccc(Cl)cc1CSc1nnc(C)n1N	0.515	-0.6	-1.41	-5.3	0.01
O=C(c1ccccc1)N1CCCCC(Sc2nnc3ccccn23)C1=O (centres undefined)	-0.365	0.4	-0.588	8.8	-1.77
CCSC1=C(C#N)C(c2cccc(Br)c2)CC(=O)N1 (centres undefined)	1.1	-1.0	10.6*	-17.6	0.00244
COc1ccc2nc(SCC(=O)NC(C)C)[nH]c2c1	-0.0549	0.3	-0.677	2.3	-0.908
COC(=O)CSc1nnc(SCc2ccc(OC)cc2)s1	-2.3*	-0.2	-0.305	-12.7	0.338
c1ccc(-c2ccc(-c3nc(-c4ccccn4)no3)cc2)cc1	-9.56*	/	1.12	/	0.888
CCOc1cc(-c2ccccc2)nc(N)n1	8.15*	0.0	0.723	-25.1	0.612
Cn1cnnc1SCc1ccc(C(=O)O)cc1	0.329	/	2.1*	/	1.25
COc1ccc(-c2cnn(-c3ccccc3)c2N)cc1OC	0.035	-0.8	-0.0459	-24.2	0.205
COc1ccc2c(c1)CCc1c(C(=O)Nc3ccc(OC)c(OC)c3)noc1-2	-0.542	-1.1	/	104.3*	/
CC(C)CCNC(=O)Cn1c(NCCC(C)C)nc2c1c(=O)n(C)c(=O)n2C	-0.00418	-0.2	1.3*	5.5	-1.27
COc1ccc(-c2nc(-c3ccncc3)no2)cc1OC	/	0.8	0.401	106.5*	1.21
COc1cc(-c2nc3ccccn3c2NCC2CCCO2)ccc1O (centres undefined)	-2.21	-0.5	-1.15	12.4	3.29*
O=C(NCc1cccs1)C1CCN(S(=O)(=O)c2cccc3nsnc23)CC1	0.222	-0.1	0.874	-9.4	0.281
CCOCCCNC(=O)c1ccc2c(c1)OCO2	-0.514	-0.7	0.0215	/	0.115
CN(c1ccccc1)S(=O)(=O)c1ccc(C(=O)OCC(=O)N2CCOCC2)cc1	-0.09	-0.6	-0.0778	4.5	-0.00322
Cc1cc(C(F)(F)F)nc(Nc2nc(C)c3ccccc3n2)n1	-0.33	-0.6	-0.00398	-11.2	0.365
